Measurements reported in ChEMBL document CHEMBL1126762, “Synthesis and anaerobic activity of novel 1-carba-1-dethiacephalosporins” (J Med Chem, 1993).
In brackets after ≈: the same amount, converted by molar mass.

Tested on: Eikenella corrodens
Test: Antibacterial activity against anaerobic Bacteroides corrodens 1874
Format: functional
Conditions: not given
In short: (§1)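 MIC by agar dilution following the NCCLS M11-A2 (2nd ed.) procedure for antimicrobial testing of anaerobic bacteria.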

SMILES | MIC [µg/mL]
CO/N=C(\C(=O)N[C@@H]1C(=O)N2C(C(=O)O)=C(Sc3ncc(C#N)s3)CC[C@H]12)c1csc(N)n1 | > 128

Tested on: Phocaeicola vulgatus
Test: Antibacterial activity against anaerobic Bacteroides vulgatus 1211
Format: functional
Conditions: not given
In short: as §1

SMILES | MIC [µg/mL]
CO/N=C(\C(=O)N[C@@H]1C(=O)N2C(C(=O)O)=C(Sc3ncc(C#N)s3)CC[C@H]12)c1csc(N)n1 | 16 (≈ 31.6 µM)

Tested on: Bacteroides thetaiotaomicron
Test: Antibacterial activity against anaerobic Bacteroides thetaiotaomicron 1438
Format: functional
Conditions: not given
In short: as §1

SMILES | MIC [µg/mL]
CO/N=C(\C(=O)N[C@@H]1C(=O)N2C(C(=O)O)=C(Sc3ncc(C#N)s3)CC[C@H]12)c1csc(N)n1 | 4 (≈ 7.91 µM)

Tested on: Prevotella melaninogenica
Test: Antibacterial activity against anaerobic Bacteroides melaninogenicus 1856/28
Format: functional
Conditions: not given
In short: as §1

SMILES | MIC [µg/mL]
CO/N=C(\C(=O)N[C@@H]1C(=O)N2C(C(=O)O)=C(Sc3ncc(C#N)s3)CC[C@H]12)c1csc(N)n1 | 0.25 (≈ 0.494 µM)

Tested on: Prevotella melaninogenica
Test: Antibacterial activity against anaerobic Bacteroides melaninogenicus 2736
Format: functional
Conditions: not given
In short: as §1

SMILES | MIC [µg/mL]
CO/N=C(\C(=O)N[C@@H]1C(=O)N2C(C(=O)O)=C(Sc3ncc(C#N)s3)CC[C@H]12)c1csc(N)n1 | 32 (≈ 63.3 µM)

Tested on: Bacteroides fragilis
Test: Antibacterial activity against anaerobic Bacteroides fragilis 111
Format: functional
Conditions: not given
In short: as §1

SMILES | MIC [µg/mL]
CO/N=C(\C(=O)N[C@@H]1C(=O)N2C(C(=O)O)=C(Sc3ncc(C#N)s3)CC[C@H]12)c1csc(N)n1 | > 128

Tested on: Bacteroides fragilis
Test: Antibacterial activity against anaerobic Bacteroides fragilis 1877
Format: functional
Conditions: not given
In short: as §1

SMILES | MIC [µg/mL]
CO/N=C(\C(=O)N[C@@H]1C(=O)N2C(C(=O)O)=C(Sc3ncc(C#N)s3)CC[C@H]12)c1csc(N)n1 | 16 (≈ 31.6 µM)

Tested on: Bacteroides fragilis
Test: Antibacterial activity against anaerobic Bacteroides fragilis 1936B
Format: functional
Conditions: not given
In short: as §1

SMILES | MIC [µg/mL]
CO/N=C(\C(=O)N[C@@H]1C(=O)N2C(C(=O)O)=C(Sc3ncc(C#N)s3)CC[C@H]12)c1csc(N)n1 | > 128

Tested on: Clostridioides difficile
Test: Antibacterial activity against anaerobic Clostridium difficile 2994 strain
Format: functional
Conditions: not given
In short: as §1

SMILES | MIC [µg/mL]
CO/N=C(\C(=O)N[C@@H]1C(=O)N2C(C(=O)O)=C(Sc3ncc(C#N)s3)CC[C@H]12)c1csc(N)n1 | 0.06 (≈ 0.119 µM)

Tested on: Clostridium perfringens
Test: Antibacterial activity against anaerobic Clostridium perfringens 81
Format: functional
Conditions: not given
In short: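 Agar dilution MIC following NCCLS document M11-A2 (Vol. 10, no. 15), the method for antimicrobial testing of anaerobic bacteria; value reported as minimum inhibitory concentration.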

SMILES | MIC [µg/mL]
CO/N=C(\C(=O)N[C@@H]1C(=O)N2C(C(=O)O)=C(Sc3ncc(C#N)s3)CC[C@H]12)c1csc(N)n1 | 0.25 (≈ 0.494 µM)

Tested on: Clostridium septicum
Test: Antibacterial activity against anaerobic Clostridium septicum 1128
Format: functional
Conditions: not given
In short: as §1

SMILES | MIC [µg/mL]
CO/N=C(\C(=O)N[C@@H]1C(=O)N2C(C(=O)O)=C(Sc3ncc(C#N)s3)CC[C@H]12)c1csc(N)n1 | 1 (≈ 1.98 µM)

Tested on: Escherichia coli
Test: Antibacterial activity against aerobic Escherichia coli EC14
Format: functional
Conditions: not given
In short: (§2)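 MIC by agar dilution following the NCCLS M7-A2 (2nd ed.) procedure for bacteria that grow aerobically.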

SMILES | MIC [µg/mL]
CO/N=C(\C(=O)N[C@@H]1C(=O)N2C(C(=O)O)=C(Sc3ncc(C#N)s3)CC[C@H]12)c1csc(N)n1 | 0.5 (≈ 0.989 µM)

Tested on: not listed separately
Test: Antibacterial activity against anaerobic Eubacterium aerofaciens 1235
Format: functional
Conditions: Collinsella aerofaciens
In short: as §1

SMILES | MIC [µg/mL]
CO/N=C(\C(=O)N[C@@H]1C(=O)N2C(C(=O)O)=C(Sc3ncc(C#N)s3)CC[C@H]12)c1csc(N)n1 | 16 (≈ 31.6 µM)

Tested on: Klebsiella aerogenes
Test: Antibacterial activity against aerobic Enterobacter aerogenes C32
Format: functional
Conditions: not given
In short: as §2

SMILES | MIC [µg/mL]
CO/N=C(\C(=O)N[C@@H]1C(=O)N2C(C(=O)O)=C(Sc3ncc(C#N)s3)CC[C@H]12)c1csc(N)n1 | 0.5 (≈ 0.989 µM)

Tested on: not listed separately
Test: Antibacterial activity against anaerobic Fusobacterium symbiosum 1470
Format: functional, fusobacterium symbosium
Conditions: not given
In short: as §1

SMILES | MIC [µg/mL]
CO/N=C(\C(=O)N[C@@H]1C(=O)N2C(C(=O)O)=C(Sc3ncc(C#N)s3)CC[C@H]12)c1csc(N)n1 | 2 (≈ 3.96 µM)

Tested on: Fusobacterium necrophorum
Test: Antibacterial activity against anaerobic Fusobacterium necrophorum 6054A
Format: functional
Conditions: not given
In short: as §1

SMILES | MIC [µg/mL]
CO/N=C(\C(=O)N[C@@H]1C(=O)N2C(C(=O)O)=C(Sc3ncc(C#N)s3)CC[C@H]12)c1csc(N)n1 | 0.25 (≈ 0.494 µM)

Tested on: Haemophilus influenzae
Test: Antibacterial activity against aerobic Haemophilus influenzae RES 76
Format: functional
Conditions: not given
In short: as §2

SMILES | MIC [µg/mL]
CO/N=C(\C(=O)N[C@@H]1C(=O)N2C(C(=O)O)=C(Sc3ncc(C#N)s3)CC[C@H]12)c1csc(N)n1 | 0.125 (≈ 0.247 µM)

Tested on: Klebsiella pneumoniae
Test: Antibacterial activity against aerobic Klebsiella pneumoniae X26
Format: functional
Conditions: not given
In short: as §2

SMILES | MIC [µg/mL]
CO/N=C(\C(=O)N[C@@H]1C(=O)N2C(C(=O)O)=C(Sc3ncc(C#N)s3)CC[C@H]12)c1csc(N)n1 | 0.25 (≈ 0.494 µM)

Tested on: Peptostreptococcus anaerobius
Test: Antibacterial activity against anaerobic Peptostreptococcus anaerobius 1451
Format: functional
Conditions: not given
In short: as §1

SMILES | MIC [µg/mL]
CO/N=C(\C(=O)N[C@@H]1C(=O)N2C(C(=O)O)=C(Sc3ncc(C#N)s3)CC[C@H]12)c1csc(N)n1 | 0.5 (≈ 0.989 µM)

Tested on: not listed separately
Test: Antibacterial activity against anaerobic Peptostreptococcus intermedius 1264
Format: functional
Conditions: not given
In short: as §1

SMILES | MIC [µg/mL]
CO/N=C(\C(=O)N[C@@H]1C(=O)N2C(C(=O)O)=C(Sc3ncc(C#N)s3)CC[C@H]12)c1csc(N)n1 | 0.03 (≈ 0.0593 µM)

Tested on: Pseudomonas aeruginosa
Test: Antibacterial activity against aerobic Pseudomonas aeruginosa X239 strain
Format: functional
Conditions: not given
In short: as §2

SMILES | MIC [µg/mL]
CO/N=C(\C(=O)N[C@@H]1C(=O)N2C(C(=O)O)=C(Sc3ncc(C#N)s3)CC[C@H]12)c1csc(N)n1 | 128 (≈ 253 µM)

Tested on: not listed separately
Test: Antibacterial activity against anaerobic Peptococcus asaccharolyticus 1302
Format: functional
Conditions: Peptoniphilus asaccharolyticus
In short: as §1

SMILES | MIC [µg/mL]
CO/N=C(\C(=O)N[C@@H]1C(=O)N2C(C(=O)O)=C(Sc3ncc(C#N)s3)CC[C@H]12)c1csc(N)n1 | 0.25 (≈ 0.494 µM)

Tested on: Anaerococcus prevotii
Test: Antibacterial activity against anaerobic Peptococcus prevoti 1281
Format: functional
Conditions: not given
In short: as §1

SMILES | MIC [µg/mL]
CO/N=C(\C(=O)N[C@@H]1C(=O)N2C(C(=O)O)=C(Sc3ncc(C#N)s3)CC[C@H]12)c1csc(N)n1 | 0.5 (≈ 0.989 µM)

Tested on: Cutibacterium acnes
Test: Antibacterial activity against anaerobic Propionibacterium acnes 79
Format: functional
Conditions: not given
In short: as §1

SMILES | MIC [µg/mL]
CO/N=C(\C(=O)N[C@@H]1C(=O)N2C(C(=O)O)=C(Sc3ncc(C#N)s3)CC[C@H]12)c1csc(N)n1 | 0.03 (≈ 0.0593 µM)

Tested on: Staphylococcus epidermidis
Test: Antibacterial activity against aerobic Staphylococcus epidermidis 222
Format: functional
Conditions: not given
In short: as §2

SMILES | MIC [µg/mL]
CO/N=C(\C(=O)N[C@@H]1C(=O)N2C(C(=O)O)=C(Sc3ncc(C#N)s3)CC[C@H]12)c1csc(N)n1 | 1 (≈ 1.98 µM)

Tested on: Streptococcus pneumoniae
Test: Antibacterial activity against aerobic Streptococcus pneumoniae PARK
Format: functional
Conditions: not given
In short: as §2

SMILES | MIC [ng/mL]
CO/N=C(\C(=O)N[C@@H]1C(=O)N2C(C(=O)O)=C(Sc3ncc(C#N)s3)CC[C@H]12)c1csc(N)n1 | 8 (≈ 0.0158 µM)

Tested on: Staphylococcus aureus
Test: Antibacterial activity against aerobic Staphylococcus aureus X1.1 strain
Format: functional
Conditions: not given
In short: as §2

SMILES | MIC [µg/mL]
CO/N=C(\C(=O)N[C@@H]1C(=O)N2C(C(=O)O)=C(Sc3ncc(C#N)s3)CC[C@H]12)c1csc(N)n1 | 0.25 (≈ 0.494 µM)
